From PubChem BioAssay
NadD inh: inhibitors of S. aureus NadD, primary screen, biochemical, colorimetric, uHTS; 360,000 compounds, 0.78% hits; inhibition, % at 20 µM; purified NadD enzyme, colorimetric absorbance read-out; AID 602399, 2012; Nicotinate-nucleotide adenylyltransferase NadD (Staphylococcus aureus N315); in the data active means inhibition above about 26%
Pemphigus Ab inh: inhibitors of pemphigus antibody binding to DSG3, primary screen, biochemical, bead-based, flow cytometry, scFv-GFP. Desmoglein-3 (Homo sapiens), P32926. DSG3-coupled beads, scFv-anti-DSG3-GFP binding; active compounds read low. binding (percent of control), % at 10 µM. 310,000 compounds, 0.48% hits. AID 588358, 2011;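 active means binding more than 3 SD below its plate's average and above zero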;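 further: hits lower antibody fragment binding to DSG3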
Rce1 inhib: yeast Rce1p protease inhibitors, primary screen, biochemical, fluorescence, cell-free homogeneous; yeast membranes, quenched prenylated peptide cleavage fluorescence; calls only; 290,000 compounds, 0.27% hits; AID 2563, 2010;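 active means fall in fluorescence gain of 50% or more versus controls, with final raw signal at or below 3038400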;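 further: plate controls were neutral control wells for no effect and wells lacking membranes for full effect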
Target sequence (Q03530 whole entry, looked up): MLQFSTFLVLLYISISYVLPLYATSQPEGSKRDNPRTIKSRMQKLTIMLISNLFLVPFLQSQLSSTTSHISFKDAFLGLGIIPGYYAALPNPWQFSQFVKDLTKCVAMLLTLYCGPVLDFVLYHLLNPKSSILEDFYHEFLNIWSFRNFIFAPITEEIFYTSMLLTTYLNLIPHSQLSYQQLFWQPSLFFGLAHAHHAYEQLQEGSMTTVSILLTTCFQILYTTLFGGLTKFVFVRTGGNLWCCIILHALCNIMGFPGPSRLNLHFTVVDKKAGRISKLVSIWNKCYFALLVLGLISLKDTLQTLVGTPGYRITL
Tb MetRS inh: T. brucei MetRS inhibitors, primary screen, biochemical, luminescence; methionyl-tRNA synthetase (Trypanosoma brucei brucei); purified T. brucei MetRS, ATP depletion, Kinase-Glo luminescence; inhibition, % at 11.9 µM; 360,000 compounds, 0.4% hits; AID 624268, 2012;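 active means inhibition above a per-plate cutoff of the control wells' mean inhibition plus 3 SD, cut at about 5.5% in these data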;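 further: 0% = DMSO wells median and 100% = median of wells with control inhibitor compound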
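Test system – parasite MetRS enzyme · Reagent – substrates ATP, L-methionine and bulk Escherichia coli tRNA · Doses – 11.9 µM compound single dose, 0.9% DMSO · Times – 15 min enzyme-compound preincubation, 2 h reaction, 10 min detection, 25 °C · Signal – Kinase-Glo luminescence, ATP depletion format · Controls – DMSO-only wells as low control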
HCV core dimer: inhibitors of HCV core protein dimerization, primary screen, biochemical, TR-FRET, high-throughput; TR-FRET GST/Flag-core106 dimerization, 1536-well; inhibition, % at 5 µM; 300,000 compounds, 0.33% hits;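 active means inhibition above the mean of all tested compounds plus 3 SD, set per screening campaign, cut at about 45% in these data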
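assay system = GST-tagged and Flag-tagged HCV core protein residues 1-106 | controls = unlabelled core106 and no-GST-core106 wells | incubation = compound-protein-antibody incubation 4 h at 22.5 °C | probe or stimulus = Eu donor and XL665 acceptor anti-tag antibodies | read-out = % inhibition based on acceptor/donor emission ratio | signal = TR-FRET 671 and 617 nm emission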
The depositor's hits bear a star; i = inactive; · = not tested or not shown; + = active, no number. Compounds with a hit are over-represented: about 1.9% of the library has one in this group of screens.

SMILES	NadD inh	Pemphigus Ab inh	Rce1 inhib	Tb MetRS inh	HCV core dimer
Nc1ccc(-c2nc3c(Cl)cc(N)cc3[nH]2)cc1	27	99	i	0	-35
COc1ccc(OC)c(C2C=C(C34CC5CC(CC(C5)C3)C4)NC(=S)N2)c1 (configuration not stated)	13	100	i	0	11
Cc1ccc(/C=C/C(=O)OCC(=O)N(CC(C)C)c2c(N)n(Cc3ccccc3)c(=O)[nH]c2=O)o1	-2	92*	·	-1	-1
Cc1ccc(-c2cc(=O)c3cc(F)ccc3[nH]2)cc1	-1	98	i	0	0
O=C1CCCC2=C1C(c1ccco1)Nc1ccc3ccccc3c12 (configuration not stated)	12	129	i	-1	71*
COc1ccc2c(c1)oc1c(SCc3nc4ccccc4[nH]3)nc(C)nc12	-1	105	·	0	·
N#C/C(=C\c1ccc(N2CCOCC2)cc1)c1ccccc1	1	-133*	i	-1	-3
COc1ccc(NC(=O)c2sc(=O)n(Cc3ccc(SC)cc3)c2C)cc1OC	5	·	·	0	·
CCCCC[C@@H](C)N1C[C@H](COCc2ccccc2)Oc2cc(N3CCC[C@H]3COC)ccc2S1(=O)=O	-1	·	·	-2	·
c1ccc(-c2ccccc2OCCCN2CCCC2)cc1	-5	72*	i	0	-7
COc1ccc(N2Cc3ccc(C(=O)N/N=C\c4ccc(O)cc4O)cc3C2)cc1	·	·	i	·	68*
C[C@H]1COC(=O)[C@@H](Cc2ccc(F)cc2)CC/C=C/C[C@@H](CC(=O)N(CCO)Cc2ccccc2)C(=O)N1	-2	80*	·	0	·
Cc1cccc(C)c1NC(=O)Cn1nc(-c2ccccc2)nc1-c1ccccc1	-6	91	i	0	-3
COc1ccc2cc(C(=O)C3CCCN(C(=O)c4cc5nc(C)cc(C)n5n4)C3)ccc2c1 (configuration not stated)	8	·	i	1	3
CCN(CC)C(=O)Cn1cc(C(=O)C(=O)NCCCN2CCCCC2)c2ccccc21	-7	115	i	1	-3
O=C(/C=C/c1ccco1)NC(=S)NNC(=O)c1ccco1	2	60*	i	-1	5
CCn1c(SCC(=O)c2ccc(Br)cc2)nnc1C(C)NC(=O)Cc1ccc(OC)cc1 (configuration not stated)	-6	100	i	-1	-11
CN(C)S(=O)(=O)N1CCN(S(=O)(=O)c2ccc3ccccc3c2)CC1	3	73*	i	0	6
Cc1cc(C)c2c(c1)[C@@H]1C=CC[C@@H]1[C@H](c1ccc(S(=O)(=O)N3CCOCC3)cc1)N2	17	87	·	-1	84*
COc1ccccc1-n1cc(C(=O)c2cc(Cl)ccc2O)cc(C#N)c1=O	3	97	i	0	10
CCCCNC(=S)NNC(=O)CCn1cc(C)cn1	1	103	+	1	5
COc1cc(N=c2ssnc2Cl)c(OC)cc1Cl	0	85*	i	0	-6
Cc1ccc(NC(=O)c2ccc(S(=O)(=O)NCc3ccco3)cc2)cc1	-1	-4.6*	i	-1	-4
C=CCn1c(C)cc(C(=O)Cn2ncc(Cl)c(Cl)c2=O)c1C	17	109	i	0	51*
CC(=O)Nc1ccc(NC(=O)CSc2nnnn2-c2ccc(F)cc2)cc1	-7	61*	i	-1	1
SMILES	NadD inh	Pemphigus Ab inh	Rce1 inhib	Tb MetRS inh	HCV core dimer
O=C(Nc1ccc(-n2cccc2)cc1)C1CC1	-3	68*	i	-1	-1
CC(C)C[C@H]1CNC(=O)C(=O)N1C[C@@H]1CCCN1C[C@H](Cc1ccc(O)cc1)N1C[C@H](Cc2ccccc2)N(CC2CCCCC2)C(=O)C1=O	28	·	·	0	·
Cc1ccc(-c2cnc3c(Nc4cccc(OC(F)(F)C(F)F)c4)nccn23)cc1	5	·	·	0	·
CCCCn1c(=S)[nH]c2ccc(N3CCOCC3)cc2c1=O	·	·	i	·	6
O=C(Nc1ccc(S(=O)(=O)NCc2ccco2)cc1)c1ccncc1	-4	103	i	-1	-3
O=c1[nH]c(CSc2nc3ccccc3s2)nc2ccccc12	-5	102	i	0	0
O=C(CNC(=O)c1ccc(Br)o1)NCc1cccc(Cl)c1	-1	94	i	2	-17
COc1nc2ccccc2nc1N1CCN(c2ccc(F)cc2)CC1	-4	98	i	-1	·
COc1ccc2[nH]c(C(=O)NCCc3ccccc3)cc2c1	-4	100	i	0	5
CC(C)Cn1c(N)c(C(=O)COC(=O)c2cc(C3CC3)nc3ccccc23)c(=O)n(C)c1=O	·	·	·	·	3
CCCCCC(=O)N1C[C@H](O)[C@@H](n2cc(-c3ccc(F)cc3)nn2)C[C@@H]1c1ccc(C)cc1	7	98	·	-1	·
Cc1ccccc1NC(=O)Cn1nc(-c2ccccc2)nc1-c1ccccc1	3	-17*	i	-1	-2
CN(CC(=O)Nc1cccc(F)c1)C(=O)c1cccc(-n2cccc2)c1	4	96	i	0	64*
O=C(O)c1ccccc1NS(=O)(=O)c1cccc(-n2sc3ccccc3c2=O)c1	9	46*	i	0	-2
CN(C)CCN(C(=O)c1ccc2ccccc2c1)c1nc2ccc(Br)cc2s1	-6	104	+	0	-4
O=C(N/N=C/c1cccnc1)c1ccc2c(c1)OCO2	0	94	i	0	-3
CCOc1cc(C2Nc3cccc4cccc(c34)N2)ccc1O	30*	·	i	1	-10
NS(=O)(=O)c1ccc(CCNC(=O)C2CCN(C(=O)Nc3ccccc3)CC2)cc1	-2	57*	·	0	·
O=c1c2cc(F)ccc2sn1-c1ccc(F)cc1	7	49*	·	0	·
COc1ccc(Cl)cc1C(=O)C1CCCN(Cc2cnc(N3CCOCC3)s2)C1 (configuration not stated)	4	28*	i	0	4
O=C(CCN=C1NS(=O)(=O)c2ccccc21)OCC(=O)c1ccc(F)c(F)c1	-3	104	i	0	1
O=C(NCc1ccc2c(c1)OCO2)c1ccc(CS(=O)(=O)c2cccc(C(F)(F)F)c2)o1	-6	100	i	0	-1
COC(=O)c1ccccc1NC(=O)NCc1cccnc1	-2	·	+	0	-10
